Laboratory results published in ChEMBL document CHEMBL1145196, “Medicinal chemistry driven approaches toward novel and selective serotonin 5-HT6 receptor ligands” (J Med Chem, 2005).

What was measured:
[1] = target: T1, 5-hydroxytryptamine receptor 6 (Homo sapiens, UniProt P50406); assay: Inhibition of [3H]LSD binding to human 5-hydroxytryptamine 6 receptor expressed in HEK293 cells; type: cell-based
How it was run: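 Bound ligand collected on polyethylenimine-pretreated glass fiber filters, washed with 50 mM Tris Cl pH 7.4, counted by liquid scintillation. Nonspecific binding defined with 100 µM serotonin. Competition data fitted by LIGAND; triplicate determinations per point.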

[2] = target: T1, 5-hydroxytryptamine receptor 6; assay: Antagonist activity against cAMP accumulation in C6 cells expressing 5-hydroxytryptamine 6 receptor; type: functional, cell-based; details: Rattus norvegicus, filed as antagonist
How it was run: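 C6 cells detached with trypsin 2 h before assay, seeded ~50 000 cells/well. Compounds added with or without forskolin for 30 min. Data are means of at least three separate experiments.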

[3] = target: T1, 5-hydroxytryptamine receptor 6; assay: Agonist activity against cAMP accumulation in C6 cells expressing 5-hydroxytryptamine 6 receptor; type: functional, cell-based; details: Rattus norvegicus, filed as agonist
[4] = target: T1, 5-hydroxytryptamine receptor 6; assay: Binding affinity for human 5-hydroxytryptamine 6 receptor
[5] = target: T1, 5-hydroxytryptamine receptor 6; assay: Partial agonist activity against cAMP accumulation in C6 cells expressing 5-hydroxytryptamine 6 receptor; type: functional, cell-based; details: Rattus norvegicus, filed as partial agonist

T1 sequence (P50406 whole entry): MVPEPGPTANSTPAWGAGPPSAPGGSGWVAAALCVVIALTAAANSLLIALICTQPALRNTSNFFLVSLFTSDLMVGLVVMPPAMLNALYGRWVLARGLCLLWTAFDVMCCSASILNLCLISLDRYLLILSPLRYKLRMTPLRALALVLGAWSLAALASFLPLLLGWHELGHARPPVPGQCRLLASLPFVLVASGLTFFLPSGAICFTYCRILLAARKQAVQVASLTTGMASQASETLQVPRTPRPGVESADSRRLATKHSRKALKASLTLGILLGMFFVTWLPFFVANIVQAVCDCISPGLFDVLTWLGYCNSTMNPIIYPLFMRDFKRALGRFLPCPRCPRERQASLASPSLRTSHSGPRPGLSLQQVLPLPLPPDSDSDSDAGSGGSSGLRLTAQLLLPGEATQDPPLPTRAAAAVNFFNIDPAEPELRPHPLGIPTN

In the case of `O=S(=O)(Nc1ccc2c(ccn2CCN2CCCC2)c1)c1c(Cl)nc2sccn12`, the Ki [1] is reported as 9.8 nM and the Activity [2] is reported as “Antagonist”.

In the case of `CCN(CC)CCn1ccc2cc(NS(=O)(=O)c3c(Cl)nc4sccn34)ccc21`, the Ki [1] is reported as 97.3 nM and the Activity [2] is reported as “Antagonist”.

In the case of `Cc1cc2cc(NS(=O)(=O)c3cccc4ccccc34)ccc2n1CCN(C)C`, the Ki [1] is reported as 124 nM and the Activity [2] is reported as “Antagonist”.

`Cc1c(S(=O)(=O)Nc2ccc3cc(C)n(CCN(C)C)c3c2)sc2ccc(Cl)cc12` showed a Ki [1] greater than 1000 nM.

`O=C1OCc2ccccc2N1C1CCN(S(=O)(=O)c2cccc3cccnc23)CC1` was tested, and the Activity [2] was “Antagonist”.

`O=S(=O)(Nc1ccc2ccn(CCN3CCCC3)c2c1)c1c(Cl)nc2sccn12` was tested, and the Ki [1] was 52.2 nM and the Activity [2] was “Antagonist”.

Compound `CCN(CC)C(=O)C(=O)c1c[nH]c2ccc(NS(=O)(=O)c3cccc4cccnc34)cc12` has a Ki [1] greater than 1000 nM.

In the case of `Cc1c(S(=O)(=O)Nc2ccc3[nH]cc(CCN(C)C)c3c2)sc2ccc(Cl)cc12`, the Ki [1] is reported as 0.1 nM and the Activity [3] is reported as “Agonist”.

In the case of `Cc1c(S(=O)(=O)Nc2ccc3[nH]cc(CCN4CCOCC4)c3c2)sc2ccc(Cl)cc12`, the Ki [1] is reported as 15.1 nM and the Activity [2] is reported as “Antagonist”.

`CCN(CC)CCc1c[nH]c2ccc(NS(=O)(=O)c3ccc(-c4ccccc4)cc3)cc12` was tested, and the Activity [3] was “Agonist”.

`CN1CCN(C2Cc3ccccc3Sc3ccc(Cl)cc32)CC1` (centres undefined) [CLOROTEPINE] gave a Ki [4] of less than 50 nM.

In the case of `COc1ccc2c(c1)c(CCN(C)C)cn2S(=O)(=O)c1ccccc1`, the Ki [4] is reported as less than 50 nM.

In the case of `CCCN(CCC)CCc1c[nH]c2ccc(NS(=O)(=O)c3ccc4ccccc4c3)cc12`, the Ki [1] is reported as 3.9 nM and the Activity [5] is reported as “Partial agonist”.

In the case of `CN(C)CCc1c[nH]c2ccc(NS(=O)(=O)c3ccc(-c4ccccc4)cc3)cc12`, the Ki [1] is reported as 0.4 nM and the Activity [3] is reported as “Agonist”.

For `O=S(=O)(CCc1cccc2ccccc12)Nc1ccc2ccn(CCN3CCCC3)c2c1`, the Ki [1] was 195 nM and the Activity [2] was “Antagonist”.

With `CN(C)CCc1c[nH]c2ccc(NS(=O)(=O)c3ccc4c(Cl)cccc4c3)cc12` the Ki [1] was 0.2 nM and the Activity [2] was “Antagonist”.

For `CCCCN(CCCC)CCc1c[nH]c2ccc(NS(=O)(=O)c3cccc4ccccc34)cc12`, the Ki [1] was 7.2 nM and the Activity [2] was “Antagonist”.

`CNc1cc(NS(=O)(=O)c2ccc(N)cc2)nc(NC)n1` was tested, and the Ki [1] was 44.7 nM.

In the case of `O=S(=O)(Nc1ccc2ccn(CCN3CCCC3)c2c1)c1ccc2ccccc2c1`, the Ki [1] is reported as 101 nM and the Activity [2] is reported as “Antagonist”.

`Cc1cccc2c1N(C1CCN(S(=O)(=O)c3cccc4c(N(C)C)cccc34)CC1)C(=O)OC2` was tested, and the Ki [1] was 336 nM and the Activity [2] was “Antagonist”.

For `CCN(CC)CCc1c[nH]c2ccc(NS(=O)(=O)c3cc(Cl)cc(Cl)c3)cc12`, the Activity [5] was “Partial agonist”.

With `O=S(=O)(Nc1ccc2[nH]cc(CCN3CCOCC3)c2c1)c1ccc2ccccc2c1` the Ki [1] was 132 nM and the Activity [2] was “Antagonist”.

With `O=S(=O)(Nc1ccc2[nH]cc(CCN3CCCC3)c2c1)c1ccc2ccccc2c1` the Ki [1] was 4.3 nM and the Activity [5] was “Partial agonist”.

With `CN(C)CCc1c[nH]c2ccc(NS(=O)(=O)c3c(Cl)nc4sccn34)cc12` the Activity [5] was “Partial agonist”.

In the case of `CC(C)C[C@H]1C(=O)N2CCC[C@H]2[C@]2(O)O[C@](NC(=O)[C@@H]3C=C4c5cccc6[nH]c(Br)c(c56)C[C@H]4N(C)C3)(C(C)C)C(=O)N12` [BROMOCRIPTINE], the Ki [4] is reported as less than 50 nM.

With `Cc1cc2cc(NS(=O)(=O)c3ccc4ccccc4c3)ccc2n1CCN(C)C` the Ki [1] was 85.8 nM and the Activity [2] was “Antagonist”.

`Cc1cccc2c1N(C1CCN(S(=O)(=O)c3csc4ccccc34)CC1)C(=O)OC2` was tested, and the Ki [1] was 124 nM and the Activity [2] was “Antagonist”.

For `O=S(=O)(Nc1ccc2ccn(CCN3CCCC3)c2c1)c1cccc2ccccc12`, the Ki [1] was 18.6 nM and the Activity [2] was “Antagonist”.

For `CN(C)CCc1c[nH]c2ccc(NS(=O)(=O)c3cccc4ccccc34)cc12`, the Ki [1] was 0.8 nM and the Activity [5] was “Partial agonist”.

With `Cc1c(S(=O)(=O)Nc2ccc3ccn(CCN4CCCC4)c3c2)sc2ccc(Cl)cc12` the Ki [1] was 109 nM and the Activity [2] was “Antagonist”.

With `CN(C)CCn1ccc2cc(NS(=O)(=O)c3c(Cl)nc4sccn34)ccc21` the Activity [2] was “Antagonist”.

In the case of `CCN(CC)CCc1c[nH]c2ccc(NS(=O)(=O)c3sc4ccc(Cl)cc4c3C)cc12`, the Ki [1] is reported as 0.3 nM and the Activity [3] is reported as “Agonist”.

`O=S(=O)(Nc1ccc2[nH]cc(CCN3CCCC3)c2c1)c1cccc2ccccc12` was tested, and the Ki [1] was 4.5 nM and the Activity [2] was “Antagonist”.

For `O=S(=O)(Nc1ccc2c(ccn2CCCN2CCCCC2)c1)c1c(Cl)nc2sccn12`, the Ki [1] was greater than 1000 nM.

For `Cc1c(S(=O)(=O)Nc2cccc3c2cc(C)n3CCN(C)C)sc2ccc(Cl)cc12`, the Ki [1] was 57.7 nM and the Activity [2] was “Antagonist”.

With `CN1CCC(c2c[nH]c3ccc(NS(=O)(=O)c4cccc5ccccc45)cc23)CC1` the Activity [2] was “Antagonist”.

In the case of `CN(C)CCn1ccc2c(NS(=O)(=O)c3ccc4ccccc4c3)cccc21`, the Ki [1] is reported as 14.9 nM and the Activity [2] is reported as “Antagonist”.

For `CN(C)C(=O)C(=O)c1c[nH]c2ccc(NS(=O)(=O)c3c(Cl)nc4sccn34)cc12`, the Activity [2] was “Antagonist”.

For `O=C1OCc2ccccc2N1C1CCN(S(=O)(=O)c2cccc3ccccc23)CC1`, the Activity [2] was “Antagonist”.

With `CN(C)CCn1ccc2ccc(NS(=O)(=O)c3ccc4ccccc4c3)cc21` the Activity [2] was “Antagonist”.

For `CN(C)CCn1ccc2cc(NS(=O)(=O)c3ccc4ccccc4c3)ccc21`, the Ki [1] was 57.7 nM and the Activity [2] was “Antagonist”.

For `CCCN(CCC)CCc1c[nH]c2ccc(NS(=O)(=O)c3sc4ccc(Cl)cc4c3C)cc12`, the Ki [1] was 0.5 nM and the Activity [5] was “Partial agonist”.

With `CCN(CC)CCc1c[nH]c2ccc(NS(=O)(=O)c3cccc4c(Cl)cccc34)cc12` the Ki [1] was 3.3 nM and the Activity [5] was “Partial agonist”.

With `COc1ccc(OC)c(S(=O)(=O)N2CCC(N3C(=O)OCc4cccc(C)c43)CC2)c1` the Ki [1] was 131 nM and the Activity [2] was “Antagonist”.

`CCN(CC)CCn1ccc2cc(NS(=O)(=O)c3ccc4ccccc4c3)ccc21` was tested, and the Ki [1] was 140 nM and the Activity [2] was “Antagonist”.

`CN1CCN(C2=Nc3ccccc3Oc3ccc(Cl)cc32)CC1` [LOXAPINE] showed a Ki [4] of less than 50 nM.

`CCc1[nH]c2ccc(OC)cc2c1CCN(C)C` showed a Ki [4] of less than 50 nM.

With `Cc1c(S(=O)(=O)Nc2ccc3[nH]cc(CCN4CCCC4)c3c2)sc2ccc(Cl)cc12` the Ki [1] was 4 nM and the Activity [5] was “Partial agonist”.

`CN(C)CCn1ccc2cc(NS(=O)(=O)Cc3ccccc3)ccc21` showed a Ki [1] greater than 1000 nM.

In the case of `CN1CC=C(c2cn(S(=O)(=O)c3cccc4ccccc34)c3ccc(F)cc23)CC1`, the Ki [4] is reported as less than 50 nM.

For `O=S(=O)(Nc1ccc2[nH]cc(CCN3CCOCC3)c2c1)c1cccc2ccccc12`, the Ki [1] was 163 nM and the Activity [2] was “Antagonist”.

`CCN(CC)CCc1c[nH]c2ccc(NS(=O)(=O)c3ccc4ccccc4c3)cc12` was tested, and the Ki [1] was 40.8 nM.

For `CCN(CC)C(=O)C(=O)c1c[nH]c2ccc(NS(=O)(=O)c3c(Cl)nc4sccn34)cc12`, the Activity [2] was “Antagonist”.

In the case of `CNc1cc(NS(=O)(=O)c2ccc(N)cc2)cc(NC)n1`, the Ki [1] is reported as 14.8 nM.

For `O=C1OCc2ccccc2N1C1CCN(S(=O)(=O)c2csc3ccccc23)CC1`, the Ki [1] was 126 nM and the Activity [2] was “Antagonist”.

In the case of `CN(C)CCn1ccc2c(NS(=O)(=O)c3cccc4ccccc34)cccc21`, the Ki [1] is reported as 64.7 nM and the Activity [2] is reported as “Antagonist”.

For `CCN(CC)CCn1ccc2cc(NS(=O)(=O)c3cccc4ccccc34)ccc21`, the Ki [1] was 116 nM and the Activity [2] was “Antagonist”.

In the case of `CCN(CC)C(=O)C(=O)c1c[nH]c2ccc(NS(=O)(=O)c3cccc4ccccc34)cc12`, the Ki [1] is reported as greater than 1000 nM.

Compound `COc1ccc(Br)cc1S(=O)(=O)N1CCC(N2C(=O)OCc3cccc(C)c32)CC1` has a Ki [1] greater than 1000 nM.

Work on `OCCN1CCN(CCCN2c3ccccc3Sc3ccc(C(F)(F)F)cc32)CC1` [FLUPHENAZINE] yielded a Ki [4] of less than 50 nM.

With `CCN(CC)CCCc1c[nH]c2ccc(NS(=O)(=O)c3ccc4ccccc4c3)cc12` the Ki [1] was 163 nM and the Activity [2] was “Antagonist”.

For `Cc1c(S(=O)(=O)Nc2ccc3[nH]cc(C4CCN(C)CC4)c3c2)sc2ccc(Cl)cc12`, the Ki [1] was 1 nM and the Activity [2] was “Antagonist”.

`Cc1cccc2c1N(C1CCN(S(=O)(=O)c3cccc4cccnc34)CC1)C(=O)OC2` was tested, and the Activity [2] was “Antagonist”.

For `Cc1c(S(=O)(=O)Nc2ccc3ccn(CCN(C)C)c3c2)sc2ccc(Cl)cc12`, the Activity [5] was “Partial agonist”.

For `O=S(=O)(Nc1ccc2c(ccn2CCN2CCCCC2)c1)c1c(Cl)nc2sccn12`, the Ki [1] was 31.4 nM and the Activity [2] was “Antagonist”.

`Cc1cc2cc(NS(=O)(=O)c3c(Cl)nc4sccn34)ccc2n1CCN(C)C` was tested, and the Ki [1] was 74.6 nM and the Activity [2] was “Antagonist”.

`Cc1c(S(=O)(=O)Nc2ccc3[nH]cc(C(=O)C(=O)N(C)C)c3c2)sc2ccc(Cl)cc12` was tested, and the Ki [1] was greater than 1000 nM.

With `Cc1c(S(=O)(=O)Nc2ccc3[nH]cc(CN(C)C)c3c2)sc2ccc(Cl)cc12` the Ki [1] was 5.3 nM and the Activity [2] was “Antagonist”.

`CN1CCC(c2c[nH]c3ccc(NS(=O)(=O)c4cccc5c(Cl)cccc45)cc23)CC1` was tested, and the Ki [1] was 9.6 nM and the Activity [2] was “Antagonist”.
